Source: PubChem BioAssay
In the library only some 1.3% were active in any assay of this set; here they are far more common.
PfG6PD inh – PfG6PD (Plasmodium falciparum) enzyme inhibition; inhibition, % at 20 µM; 350,000 tested, 0.78% active; PfGluPho enzyme, NADPH resazurin-diaphorase fluorescence;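 active = inhibition reaching at least a set limit at 20 µM in the primary screen, cut at about 59% in these data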
HKDC1 inhibitor – inhibitors of human hexokinase HKDC1 | 340,000 tested, 0.16% active | AID 493160 | inhibition, % at 20 µM | recombinant HKDC1, G6PDH/diaphorase resazurin coupled fluorescence | Q2TB90;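 active = inhibition above about 35% when tested at 20 µM, limit read from the data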
Target sequence (Q2TB90 whole entry, looked up): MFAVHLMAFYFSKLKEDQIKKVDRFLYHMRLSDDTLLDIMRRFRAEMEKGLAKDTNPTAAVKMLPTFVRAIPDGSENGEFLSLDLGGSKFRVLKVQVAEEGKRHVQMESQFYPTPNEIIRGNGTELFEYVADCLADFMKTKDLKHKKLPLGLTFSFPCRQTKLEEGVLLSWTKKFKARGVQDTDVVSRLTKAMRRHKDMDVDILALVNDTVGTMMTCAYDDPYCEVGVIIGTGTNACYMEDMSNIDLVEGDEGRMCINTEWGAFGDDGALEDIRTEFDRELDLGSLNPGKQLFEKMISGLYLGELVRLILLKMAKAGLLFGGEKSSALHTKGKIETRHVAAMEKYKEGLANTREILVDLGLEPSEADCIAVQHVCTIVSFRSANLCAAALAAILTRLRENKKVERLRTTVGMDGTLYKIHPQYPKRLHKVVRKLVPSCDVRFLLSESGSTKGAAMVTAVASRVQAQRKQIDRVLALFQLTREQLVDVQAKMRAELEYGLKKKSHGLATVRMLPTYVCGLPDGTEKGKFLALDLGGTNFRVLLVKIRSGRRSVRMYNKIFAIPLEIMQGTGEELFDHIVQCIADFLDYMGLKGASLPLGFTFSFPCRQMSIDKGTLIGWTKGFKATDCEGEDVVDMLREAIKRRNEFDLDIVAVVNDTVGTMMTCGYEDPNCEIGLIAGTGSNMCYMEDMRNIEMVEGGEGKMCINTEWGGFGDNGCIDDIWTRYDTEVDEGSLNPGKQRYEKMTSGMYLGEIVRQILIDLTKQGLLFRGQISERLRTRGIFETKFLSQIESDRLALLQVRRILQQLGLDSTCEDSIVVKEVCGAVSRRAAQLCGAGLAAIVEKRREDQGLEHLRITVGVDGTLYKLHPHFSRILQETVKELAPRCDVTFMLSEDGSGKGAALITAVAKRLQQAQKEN
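Assay system: recombinant HKDC1 hexokinase; detection: coupled resazurin fluorescence, excitation 525 nm, emission 613 nm; benchmarks: DMSO-plus-enzyme-mix negative control, buffer-substituted positive control; compound dosing: single 20 µM dose; schedule: 90 min at room temperature in dark; also added: glucose plus 1 mM ATP as hexokinase substrates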
Diaphorase act – diaphorase activation or chemical reduction counter-screen; activation factor at 20 µM; 190,000 tested, 0.005% active; Diaphorase/resazurin coupled assay, resorufin fluorescence, 16 min; hits give high values; 1 = vehicle wells, 0 = NADH-free wells;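 active = diaphorase activity raised at least twofold by the compound at 20 µM; inactive = activation factor below 2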
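Measured by – red resorufin fluorescence at 544/590 nm excitation/emission · Test system – Clostridium kluyveri diaphorase, purified enzyme · Incubation – reaction time 16 min, room temperature · Buffer or medium – 50 mM HEPES pH 7.4 with 4.542 mM MgCl2, 0.005% Tween 20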
G6PDH counter – counter-screen for G6PDH assay hits: L. mesenteroides G6PDH inhibition; Purified L. mesenteroides G6PDH, diaphorase/resazurin coupled fluorescence, 45 min; inhibition, % at 5 µM; 200,000 tested, 0.12% active; AID 1020; in the data active = inhibition above about 50%
Diaph inh CS – inhibits diaphorase or chemically oxidizes, flagging diaphorase assay artifacts | diaphorase resazurin-to-resorufin fluorescence, NADH, 16 min; bacterial (C. kluyveri) enzyme, not human | inhibition, % at 20 µM | 190,000 tested, 0.69% active;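 active = primary screen inhibition at 20 µM above a set limit, cut at about 50% in these data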
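Test system: Clostridium kluyveri diaphorase enzyme / Quantity: diaphorase at 0.14 U/mL in enzyme working solution / Incubation: 16-min room-temperature incubation before reading / Benchmarks: NADH-free wells as positive control, DMSO-only neutral wells / Signal: resorufin fluorescence 544/590 nm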
PfGluPho conf – confirmation of Plasmodium falciparum G6PD inhibitors; AID 504753; recombinant PfGluPho, NADPH-diaphorase-resazurin fluorescence; shares compounds with PfG6PD inh; 2,400 tested, 34% active; inhibition, % at 20 µM;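 active = inhibition of at least 50% at 20 µM in any single replicate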
Diaphorase 10uM – inhibits diaphorase or oxidizes, flagging false PfG6PD hits; diaphorase-coupled resazurin reduction, fluorescence, NADPH 10 uM; inhibition, % at 20 µM; 820 tested, 39% active; shares compounds with PfG6PD inh;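 active = average inhibition reaching 50% or more with the compound at 20 µM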;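 note: resorufin red fluorescence formed as diaphorase reduces resazurin using NADPH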
Diaph ctr 30uM – inhibits diaphorase or oxidizes, flagging false PfG6PD hits | 820 tested, 29% active | inhibition, % at 20 µM | shares compounds with PfG6PD inh | Diaphorase/resazurin coupled assay, resorufin fluorescence, 30 uM NADPH | AID 504863;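 active = inhibition averaging 50% or more, tested at 20 µM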
Hits are given with their value; . = inactive; / = not tested or not shown.

SMILES	PfG6PD inh	HKDC1 inhibitor	Diaphorase act	G6PDH counter	Diaph inh CS	PfGluPho conf	others
Cc1ccc(Cc2c(-c3ccc(F)cc3)nc3ccc(Cl)cn23)cc1	62	/	/	/	/	.
COc1ccc2ccccc2c1-c1sc(Nc2ccccc2)n[n+]1-c1ccc(F)cc1	99	.	/	/	/	79	Diaphorase 10uM=75;Diaph ctr 30uM=59
O=C1/C(=N\S(=O)(=O)c2cccs2)C([n+]2cccc(Cc3ccccc3)c2)=C([O-])c2ccccc21	63.0	.	/	/	/	.
CCOC(=O)c1sc(=S)n(C)c1NC(=O)c1cccc(Br)c1	.	.	/	/	/	/
CC1=C(C(=O)OCc2ccccc2)C(c2cccnc2)n2nnnc2N1 (stereo not drawn)	61	.	.	.	.	.
CC(=O)N1CCN(c2ccc(NC(=O)c3ccc4c(c3)OCCO4)cc2Cl)CC1	67	.	.	.	.	.
Cc1ccc(C)c(-n2c(N)c(C(N)=O)sc2=S)c1	.	.	/	/	/	/
O=C(c1nnsc1S(=O)c1ccc(Cl)cc1)N1CCOCC1 (stereo not drawn)	.	.	.	.	.	/
CCOC(=O)C1(C(=O)OCC)NC(=O)CC1C(C)C (stereo not drawn)	.	.	/	/	/	/
Nc1nn2c(-c3ccccc3)cc(=O)[nH]c2c1N=Nc1ccc(Br)cc1	.	.	.	.	.	/
CCN(CC(=O)Nc1c(F)cccc1F)C(=O)C1CCN(C(=O)Nc2ccccc2)CC1	.	.	/	/	/	/
CCc1ccc2c(c1)C(C)=CC(C)(C)N2	.	.	.	.	.	/
Nc1cc(S(=O)(=O)N2CCOCC2)ccc1N1CCCCC1	69	.	/	/	/	.
Nn1cnnc1N/N=C/c1ccc(F)cc1	.	.	/	/	/	/
COC(=O)CCCC1=CC2=CC(=O)C(C)(OC(=O)c3cccs3)C(=O)C2=CN1Cc1ccco1 (stereo not drawn)	73	.	/	/	/	.
CC1(C)Cc2c(sc3nc4n(-c5ccccc5)c(=O)c(CCC(=O)O)nn4c(=O)c23)CO1	104	.	/	/	/	91	Diaphorase 10uM=.;Diaph ctr 30uM=.
O=S(=O)(Nc1c(O)ccc2ccccc12)c1ccccc1	75	.	/	/	/	52	Diaphorase 10uM=.;Diaph ctr 30uM=.
CCCc1cc(=O)[nH]c(SCC(=O)NC2(C#N)CCCCC2)n1	.	.	/	/	/	/
CC(Sc1ccc(S(=O)(=O)N2CCOCC2)cn1)c1ccccc1Cl (stereo not drawn)	.	.	/	/	/	.
Nc1nc(-c2cc(O)ccc2[N+](=O)[O-])cc(-c2ccccc2)c1[N+](=O)[O-]	75.5	.	/	/	/	.
Cc1cc(NC(=O)CSCC(=O)Nc2nc3ccccc3s2)no1	.	.	/	/	/	/
Cc1ccc(Cl)cc1N1CCN(C(=O)CCS(=O)(=O)c2ccc3c(c2)NC(=O)CO3)CC1	.	.	/	/	/	/
C[C@@H]1C(=O)O[C@H]2[C@H](O)[C@@]34[C@H]5C[C@@H](C(C)(C)C)[C@]36[C@@H](OC(=O)[C@@H]6O)O[C@@]4(C(=O)O5)[C@@]12O	.	.	/	/	/	/
Cc1ccc(-n2nnnc2-c2ccccc2Br)cc1	62	.	/	/	/	.
Cc1ccc(NC2=CC(=O)C(=O)c3ccccc32)c(C)c1	.	.	/	/	/	/
SMILES	PfG6PD inh	HKDC1 inhibitor	Diaphorase act	G6PDH counter	Diaph inh CS	PfGluPho conf	others
CN(C)c1ccc2nc3ccc(=O)cc-3sc2c1	78	/	/	/	/	49	Diaphorase 10uM=.;Diaph ctr 30uM=.
COc1ccc(C(=O)Nc2nnc(S(=O)(=O)N(C)Cc3ccccc3)s2)cc1	71	.	/	/	/	.
CC1=C(C(=O)N2CCOCC2)CC(CC(=O)NC(c2ccccc2)c2ccccc2)C(=O)N1Cc1ccc(F)cc1 (stereo not drawn)	.	/	/	/	/	/
O=S(=O)(NC1CCCC1)c1ccc(F)cc1F	.	/	/	/	/	/
CC(NC(=O)c1ccc2c(c1)C(=O)N(Cc1cccnc1)C2=O)c1ccccc1 (stereo not drawn)	.	.	/	/	/	/
COc1cc(N)c2ncccc2c1SC	66	/	/	/	/	62	Diaphorase 10uM=.;Diaph ctr 30uM=.
COc1cc(C(=O)O/N=C2/C=CC(=O)C(C)=C2C)cc(OC)c1OC	.	.	.	.	.	/
NC(=O)C1C(=O)c2ccccc2C1(C[N+](=O)[O-])c1ccccc1 (stereo not drawn)	.	.	/	/	/	/
CC1=CC(=O)C2(C)C(C)=C(C)C12C (stereo not drawn)	.	/	/	/	/	/
CCN(C(=O)COC(=O)/C=C/c1ccc(OC)c(OC)c1)c1c(N)n(Cc2ccccc2)c(=O)[nH]c1=O	.	.	/	/	/	/
O=S(=O)(c1ccccc1)N1CCN=C1SCc1c(F)cccc1Cl	106	.	/	/	/	.
COc1ccc(C)cc1Nc1n[n+](-c2ccccc2)c(-c2c(Cl)cccc2Cl)s1	73	.	/	/	/	.
Cc1ccc2nc(SCC(=O)N/N=C/c3ccco3)cc(C)c2c1	69	.	.	.	.	50	Diaphorase 10uM=66;Diaph ctr 30uM=.
O=C(NCCn1cc(SCc2ccc(F)cc2)c2ccccc21)c1c(F)cccc1F	86.1	.	.	.	.	.
C[C@]12CC[C@@H]3c4ccc(O)cc4CC[C@H]3[C@@H]1CC[C@@H]2O	.	.	.	.	.	/
COc1cccc(OCC(O)CN2CCN(C)CC2)c1 (stereo not drawn)	.	.	/	/	/	/
COc1ccc(C2CC(=O)N3CN(Cc4ccco4)CSC3=C2C#N)cc1 (stereo not drawn)	59	.	.	.	.	.
COc1cc(C2CC(=O)N3CN(Cc4ccco4)CSC3=C2C#N)ccc1OCc1ccccc1 (stereo not drawn)	60	.	.	.	.	.
CN(C)CCNc1ccc2ncn3c4ccc(O)cc4c(=O)c1c23	.	.	/	/	/	/
COc1ccc(NC(=O)c2ccc(-c3ccc([N+](=O)[O-])cc3)o2)cc1OC	.	.	.	.	.	/
S=c1[nH]c(-c2ccc(Cl)cc2)cs1	62	.	.	.	.	.
c1csc(-c2nn3c(Cn4cnc5ccccc54)nnc3s2)c1	75	.	.	.	.	.
O=c1cc(CN2CCN(c3ccc(O)cc3)CC2)nc2scc(-c3ccccc3)n12	65	.	.	.	.	.
COc1ccc(Cl)cc1NC(=O)CN(C(=O)c1ccco1)C1CCCCC1	62.6	.	.	.	.	.
Cc1ccc(-n2nc3c(=O)n(C(C)C(=O)NCCC4=CCCCC4)nc(C)c3c2C)cc1 (stereo not drawn)	.	.	/	/	/	/
Cc1cc2nc3c(=O)[nH]c(=O)[nH]c3nc2c([N+](=O)[O-])c1N	.	.	.	.	65	.
O=C(N/N=C/c1ccccn1)c1cccc(S(=O)(=O)Nc2ccccc2Cl)c1	.	.	.	.	.	/
COc1ccccc1CCNC(=O)c1nccnc1C(=O)O	.	.	/	/	/	/
